High-throughput results: PubChem BioAssay, several laboratories
Rows were chosen to be rich in hits. Some 2.3% of all compounds tested hit in one or more screens of this group.
PAFAH1B2 FP inh: blocks human PAF acetylhydrolase 1b catalytic subunit 2; inhibition, % at 3.39 µM; recombinant PAFAH1B2, FP-rhodamine activity probe, fluorescence polarization; P68402; 340,000 compounds, 1.2% hits;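 active = inhibition above the mean of all tested compounds plus 3 SD, cut at about 24% in these data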;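 also: 0% = enzyme with DMSO and 100% = wells lacking PAFAH1B2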
PAFAH1B3 FP inh: inhibitors of human PAFAH1B3; recombinant PAFAH1B3, FP-rhodamine probe, fluorescence polarization; inhibition, % at 3.39 µM; 340,000 compounds, 0.28% hits; AID 492972;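 active = inhibition above the screen-wide average of all tested compounds plus 3 SD, cut at about 25% in these data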;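 also: 0% = enzyme with DMSO only and 100% = wells lacking PAFAH1B3 protein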
Target sequence (Q15102 whole entry, looked up): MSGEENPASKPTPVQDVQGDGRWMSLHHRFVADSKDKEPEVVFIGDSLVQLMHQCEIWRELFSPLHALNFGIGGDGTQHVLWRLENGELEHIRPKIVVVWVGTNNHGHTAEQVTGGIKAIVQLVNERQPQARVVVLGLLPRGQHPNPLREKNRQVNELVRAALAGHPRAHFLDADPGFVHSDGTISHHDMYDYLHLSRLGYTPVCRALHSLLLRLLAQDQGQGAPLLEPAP
TDP2 absorb: TDP2 (human) inhibition, absorbance primary screen; inhibition, % at 12.8 µM; 370,000 compounds, 0.34% hits; recombinant TDP2, T5PNP hydrolysis, p-nitrophenol absorbance 415 nm; AID 720702;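 active = inhibition above the mean of all tested compounds plus 3 SD, set per campaign, cut at about 25% in these data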;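 also: 0% = DMSO with enzyme and 100% = buffer with substrate but no TDP2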
Target sequence (O95551 whole entry, looked up): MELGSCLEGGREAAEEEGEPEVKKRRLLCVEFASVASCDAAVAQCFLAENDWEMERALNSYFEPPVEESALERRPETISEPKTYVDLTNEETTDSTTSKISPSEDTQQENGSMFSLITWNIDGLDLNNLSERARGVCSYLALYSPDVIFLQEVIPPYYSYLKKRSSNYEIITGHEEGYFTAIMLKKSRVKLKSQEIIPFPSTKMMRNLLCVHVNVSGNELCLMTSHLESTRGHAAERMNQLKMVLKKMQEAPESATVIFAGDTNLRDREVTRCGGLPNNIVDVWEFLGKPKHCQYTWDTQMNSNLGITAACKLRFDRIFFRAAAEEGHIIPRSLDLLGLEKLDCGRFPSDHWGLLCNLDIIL
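Test system: Human TDP2 enzyme | Reagent: 5 mM T5PNP | Compound dosing: 12.8 µM single point, 1% DMSO | Incubation: Enzyme reaction with compound for 2 h at 37 °C | Technique: p-Nitrophenol epi absorbance | Read-out: % inhibition relative to enzyme-containing and enzyme-free wells | Benchmarks: High control without enzyme, low control DMSO plus TDP2 | Replicates: Singlicate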
Apaf-1 inh: human Apaf-1 inhibition; O14727; reconstituted apoptosome caspase-3 activity, DEVD-Rh110 fluorescence; inhibition, % at 20 µM; 330,000 compounds, 0.71% hits; AID 489030; active = inhibition of at least 40% at 20 µM;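 also: plate controls were DMSO wells for no effect and DEVD-CHO caspase inhibitor wells for full effect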
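System – cell-free apoptosome with Apaf-1, procaspase-3 and caspase-9 · Buffer or medium – pH 7.5 Hepes buffer with CHAPS, BSA, DTT · Also added – cytochrome c with DEVD-Rh110 · Times – 30 min compound preincubation, 50 min activation, room temperature · Technique – Rh110 fluorescence intensity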
PAFAH2 inh: inhibitors of human PAFAH2; inhibition, % at 3.39 µM; AID 492956; 340,000 compounds, 0.99% hits; recombinant PAFAH2, FP-rhodamine activity probe, fluorescence polarization;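 active = inhibition above the mean over all tested compounds plus 3 SD, cut at about 30% in these data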;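 also: inhibitors block probe labeling of enzyme so polarization drops; 0% = enzyme with DMSO and 100% = wells lacking PAFAH2 protein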
PAFAH1B3 conf FP: PAFAH1B3 (human) inhibition, confirmed. shares compounds with PAFAH1B3 FP inh. recombinant PAFAH1B3, FP-Rh activity-based probe, fluorescence polarization. inhibition, % at 3.39 µM. 390 compounds, 30% hits. AID 493032;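 active = average inhibition over triplicate runs above the hit cutoff set in the earlier primary screen, cut at about 25% in these data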;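 also: 0% = enzyme with DMSO and 100% = wells lacking PAFAH1B3 protein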
An asterisk follows results filed as active; nt = no result given.

SMILES	PAFAH1B2 FP inh	PAFAH1B3 FP inh	TDP2 absorb	Apaf-1 inh	PAFAH2 inh	PAFAH1B3 conf FP
CCN(CC)c1ccc(/C=N/NC(=O)Cc2nnc(NC(=O)Nc3ccccc3)s2)cc1	19	35*	2	5	16	26*
CCCS(=O)(=O)c1c(S(=O)(=O)CCC)c2c(C)cccn2c1C(=O)N/N=C/c1cc(O)cc(O)c1	-2	27*	-1	-9	2	11
CC(=O)SCCC(=O)Nc1ccccc1	1	26*	4	-13	-3	14
Cc1nc(N2CCCCC2C)c2nnn(Cc3ccccc3)c2n1 (stereo unspecified)	nt	nt	-1	nt	nt	nt
Cc1cc(N/N=C/c2c(O)ccc3ccccc23)nc(-c2ccccc2O)n1	13	30*	-1	1	20	15
COCCNC(=O)/C(C#N)=C/c1ccc(OC(=O)c2cccs2)c(OC)c1	1	26*	-10	nt	3	12
CCCCCCN1CCS(=O)(=O)N(Cc2ccc(C)cc2)C(C(=O)OC)C1 (stereo unspecified)	nt	nt	-8	nt	nt	nt
CC1=CC(C)(C)NC(=S)N1c1cccc2cc(S(=O)(=O)O)ccc12	11	29*	-4	5	12	24
CC(=O)Nc1cccc(-c2cc(C(C)=O)c3n(c2=O)CCC3)c1	nt	nt	14	nt	nt	nt
Nc1nc2c(ncn2[C@@H]2O[C@H](C(=O)N[C@H](Cc3ccccc3)C(=O)NCc3ccc4c(c3)OCO4)[C@@H](O)[C@H]2O)c(=O)[nH]1	nt	nt	1	nt	nt	nt
CCOC(=O)c1c(C)oc2c1c(C=NCc1ccccn1)c(O)c1ccccc12	13	56*	30*	nt	16	17
COc1ccc2[nH]c3c(c2c1)CCN[C@]31C(=O)N(Cc2cn(Cc3ccccc3)nn2)c2ccc(F)cc21	nt	nt	0	nt	nt	nt
C#CCNC(=O)C[C@@H]1C[C@@](CCC(=O)OCC)(C(=O)OCC)C2=CCCCN2C1=O	nt	nt	5	nt	nt	nt
Fc1ccc2nc(Nc3nc4cc5c(cc4s3)OCO5)sc2c1	23	43*	5	-7	-32	44*
N=C1/C(=C/c2ccc(-c3cccc(C(=O)O)c3)o2)C(=O)N=C2SC(CC(=O)N3CCOCC3)=NN12	11	30*	16	31	14	17
Cc1ccc(S(=O)(=O)Nc2ccc3c(c2)nc(CCN2CCN(c4ccccn4)CC2)n3C)cc1	12	1	-2	8	-5	nt
O=C(CSc1nnc(-c2ccc(Cl)cc2)n1Cc1ccco1)Nc1ccc(S(=O)(=O)Nc2nccs2)cc1	nt	nt	-2	nt	nt	nt
C/C(=N\NC(=O)c1cc(-c2cccc([N+](=O)[O-])c2)n[nH]1)c1ccccc1O	6	26*	-1	nt	-5	14
Cc1cc(C(=O)N/N=C/c2cc(N=Nc3ccccc3)ccc2O)n[nH]1	6	29*	nt	nt	-17	18
Cc1ccc(NC2=CC(=O)C(=O)c3ccccc32)c(C)c1	6	40*	13	87*	5	17
COCC(C)OC(=O)c1c(N)n(CC(C)C)c2nc3ccccc3nc12 (stereo unspecified)	0	35*	3	22	-13	5
C[C@H](O)[C@@H]1CN2CCc3ccc(N4CCOCC4)cc3[C@@H]2C[C@@H]1N(C)C(=O)c1cccc(Cl)c1	nt	nt	3	nt	nt	nt
O=Nc1c(O)[nH]c2ccc(Cl)cc12	16	26*	-12	-11	5	34*
O=S(=O)(CC1NCc2cc(F)ccc21)NCc1ccc(F)cc1 (stereo unspecified)	nt	nt	-4	nt	nt	nt
O=C(CCl)Nc1c(C(=O)Nc2ccc3c(c2)OCCO3)oc2ccccc12	1	26*	7	14	6	30*
SMILES	PAFAH1B2 FP inh	PAFAH1B3 FP inh	TDP2 absorb	Apaf-1 inh	PAFAH2 inh	PAFAH1B3 conf FP
CC(=O)Oc1cccc(N2C(=O)c3cccc4c([N+](=O)[O-])ccc(c34)C2=O)c1	14	28*	7	12	1	40*
O=C(CCN1C(=O)/C(=C/c2ccc(Cl)cc2)SC1=S)Nc1cccc(C(=O)O)c1	8	-4	6	3	3	nt
COc1cc2c(cc1OC)CN(CCC(=O)c1ccc(Br)cc1)CC2	15	33*	13	0	-3	28*
COC(=O)C1=C(C)N(Cc2ccccc2C(F)(F)F)C(=NCC2CC2)NC1c1cccc(F)c1 (stereo unspecified)	nt	nt	-2	nt	nt	nt
Cc1ccc(C(C)C)c(OCc2ccc(C(=O)N/N=C/c3cccc(O)c3O)cc2)c1	16	33*	-11	nt	22	13
Cc1ccc(NC(=O)c2cccc3c2-c2ccccc2C3=O)c(C)c1	nt	nt	6	nt	nt	nt
COC(=O)c1cc(S(=O)(=O)N2CCC(C)CC2)ccc1F	20	6	-3	-3	-9	nt
Clc1cccc2sc(N3CCOCC3)nc12	20	30*	-5	11	-18	7
COc1ccc(-n2c(N)c(C(=O)NCc3ccco3)c3nc4ccccc4nc32)cc1OC	-4	6	-3	3	13	nt
Cc1cn2c(N)c(C=C3C=C(Cl)C(=O)C(Cl)=C3)c(=O)nc2s1	9	35*	1	13	6	23
CN(CCc1ccccn1)C(=O)Cn1nc(-c2ccccc2)ccc1=O	nt	nt	-7	nt	nt	nt
CCC(=O)Oc1ccc(C/C(=N\O)c2ccc(O)cc2O)o1	16	27*	0	-14	18	38*
CCOC(=O)c1c(C)[nH]c(C(=O)COC(=O)C23CC4CC(CC(Cl)(C4)C2)C3)c1C	11	2	1	10	-14	nt
Nc1nc(SCC(=O)N2CCCC2)[nH]c(=O)c1-c1ccccc1	-3	2	-6	-3	-4	nt
COc1cccc(NC(=O)CN(C)C(=O)CC2CC3CCC2C3)c1 (stereo unspecified)	4	8	10	6	10	nt
CC(C)NCC(O)(c1ccc(Cl)cc1)c1ccc(Cl)cc1	6	29*	13	3	-5	7
CC1CCc2c(sc(NC(=O)c3ccccc3C(=O)O)c2C#N)C1 (stereo unspecified)	-1	2	-8	6	-2	nt
Cn1cccc1C(=O)NC(=O)COC(=O)c1ccc(S(C)(=O)=O)cc1	2	8	3	-11	-1	nt
CCCC[n+]1c2ccccc2cc2ccccc21	7	27*	9	26	3	35*
CCCCNC(=O)C1CC(c2cccc(F)c2)=NO1 (stereo unspecified)	6	6	-8	2	4	nt
O=C(Nc1ccccn1)c1ccc([N+](=O)[O-])o1	2	5	nt	-15	9	nt
CCCC[n+]1ccn(C2=C([O-])c3ccccc3C(=O)/C2=N\S(=O)(=O)c2ccccc2)c1	13	36*	-1	59*	10	26*
Cc1cc(C)c[n+](C2=C([O-])c3ccccc3C(=O)/C2=N\S(=O)(=O)c2cccs2)c1	4	33*	0	20	9	23
O=C1C=C(Nc2ccc(F)cc2)c2ccccc2C1=O	7	34*	19	87*	8	24
CC(C)(C)NCC(O)COc1cccc2c1C[C@H](O)[C@H](O)C2 (stereo partly specified)	-7	33*	-11	-6	-4	9
